Results reported in ChEMBL document CHEMBL4732185, “Synthesis, biological evaluation and structure-activity relationship of novel dichloroacetophenones targeting pyruvate dehydrogenase kinases with potent anticancer activity” (Eur J Med Chem, 2021).
Active and inactive are the calls of the source.

Assays:
MCF7 = assay: Antiproliferative activity against human MCF7 cells assessed as growth inhibition at 10 uM after 72 hrs by MTT assay relative to control; format: functional; conditions: read-out: GI
Method in brief: (§1)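 Single-concentration MTT screen on MCF-7 and A549 cells grown in DMEM + 10% FBS. Cells at 3000–6000/well, cultured overnight, then given compound in buffer with 1% DMSO for 72 h. MTT (0.5 mg/mL) added for 4 h, formazan dissolved in DMSO, A570 read. Percent inhibition reported as the average ± S.D. of three independent measurements.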

A549 [1] = assay: Antiproliferative activity against human A549 cells assessed as growth inhibition at 10 uM after 72 hrs by MTT assay relative to control; format: functional; conditions: read-out: GI; method in brief: as §1
A549 [2] = assay: Antiproliferative activity against human A549 cells assessed as growth inhibition at 1 uM after 72 hrs by MTT assay relative to control; format: functional; conditions: read-out: GI; method in brief: as §1
Homo sapiens = organism: Homo sapiens; assay: Inhibition of PDK (unknown origin) using RYHGHSMSDP as substrate at 1 uM after 30 mins by Kinase-Glo luminescent assay
SH-SY5Y = assay: Antiproliferative activity against human SHSY-5Y cells assessed as growth inhibition after 72 hrs by MTT assay; format: functional, cell-based; conditions: Homo sapiens, SH-SY5Y, 72 h; read-out: IC50
Method in brief: (§2)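 MTT viability assay. Cancer lines seeded at 3000–6000 cells/well and L02 at 7000 cells/well, cultured overnight, then exposed to a full dose range for 72 h. MTT (0.5 mg/mL) added for 4 h, supernatant removed, formazan dissolved in DMSO, absorbance read at 570 nm. IC50 taken as the mean of three independent experiments. Cells grown in DMEM + 10% FBS, 37 °C, 5% CO2.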

A-375 [3] = assay: Antiproliferative activity against human A375 cells assessed as growth inhibition after 72 hrs by MTT assay; format: functional, cell-based; conditions: Homo sapiens, A-375, 72 h; read-out: IC50; method in brief: as §2
[4] = target: [Pyruvate dehydrogenase (acetyl-transferring)] kinase isozyme 1, mitochondrial (Homo sapiens, UniProt Q15118); assay: Binding affinity to PDK1 (unknown origin) by isothermal titration calorimetry
Method in brief: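 Isothermal titration calorimetry at 25 °C. Compound dissolved in DMSO, diluted to 100 µM in buffer and placed in the titration syringe; 250 µL of PDK protein solution in the reaction cell. Titrant added in 2.5 µL increments per injection.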

A-375 [5] = assay: Induction of apoptosis in human A375 cells assessed as viable cells at 1 uM after 36 hrs by annexinV-FITC/propidium iodide staining based flow cytometric analysis (reference value: 94.15%); format: functional; conditions: read-out: Activity
A-375 [6] = assay: Induction of apoptosis in human A375 cells assessed as necrotic cells at 1 uM after 36 hrs by annexinV-FITC/propidium iodide staining based flow cytometric analysis (reference value: 1.63%); format: functional
A-375 [7] = assay: Induction of apoptosis in human A375 cells assessed as viable cells at 2.5 uM after 36 hrs by annexinV-FITC/propidium iodide staining based flow cytometric analysis (reference value: 94.15%); format: functional; conditions: read-out: Activity
A-375 [8] = assay: Induction of apoptosis in human A375 cells assessed as early apoptotic cells at 2.5 uM after 36 hrs by annexinV-FITC/propidium iodide staining based flow cytometric analysis (reference value: 3.2%); format: functional
A-375 [9] = assay: Induction of apoptosis in human A375 cells assessed as early apoptotic cells at 5 uM after 36 hrs by annexinV-FITC/propidium iodide staining based flow cytometric analysis (reference value: 3.2%); format: functional
A-375 [10] = assay: Induction of apoptosis in human A375 cells assessed as early apoptotic cells at 5 uM after 12 hrs by annexinV-FITC/propidium iodide staining based flow cytometric analysis (reference value: 0.87%); format: functional
A-375 [11] = assay: Induction of apoptosis in human A375 cells assessed as necrotic cells at 5 uM after 12 hrs by annexinV-FITC/propidium iodide staining based flow cytometric analysis (reference value: 0.56%); format: functional
A-375 [12] = assay: Induction of apoptosis in human A375 cells assessed as late apoptotic cells at 5 uM after 24 hrs by annexinV-FITC/propidium iodide staining based flow cytometric analysis (reference value: 0.63%); format: functional
A-375 [13] = assay: Induction of apoptosis in human A375 cells assessed as necrotic cells at 5 uM after 24 hrs by annexinV-FITC/propidium iodide staining based flow cytometric analysis (reference value: 0.56%); format: functional
A-375 [14] = assay: Induction of cell cycle arrest in human A375 cells assessed as accumulation at G2 phase at 1 uM after 24 hrs by propidium iodide staining based flow cytometric analysis (reference value: 10.02%); format: functional
A-375 [15] = assay: Induction of cell cycle arrest in human A375 cells assessed as accumulation at G1 phase at 2.5 uM after 24 hrs by propidium iodide staining based flow cytometric analysis (reference value: 52.65%); format: functional
A-375 [16] = assay: Induction of cell cycle arrest in human A375 cells assessed as accumulation at S phase at 2.5 uM after 24 hrs by propidium iodide staining based flow cytometric analysis (reference value: 37.33%); format: functional
A-375 [17] = assay: Induction of cell cycle arrest in human A375 cells assessed as accumulation at S phase at 5 uM after 24 hrs by propidium iodide staining based flow cytometric analysis (reference value: 37.33%); format: functional
A-375 [18] = assay: Induction of cell cycle arrest in human A375 cells assessed as accumulation at G1 phase after 24 hrs by propidium iodide staining based flow cytometric analysis; format: functional; conditions: dose 1-5 µM
A-375 [19] = assay: Inhibition of cell migration in human A375 cells at 0.5 to 2 uM after 24 hrs by wound healing assay; format: functional, cell-based; conditions: dose 0.5-2 µM
Method in brief: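 A375 monolayer scratched and treated for 24 h, imaged at ×100. Closure ratio (%) = (start scratched area − after scratched area)/start scratched area, compared with control. P < 0.05 versus control considered significant.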

A-375 [20] = assay: Induction of mitochondrial membrane depolarization in human A375 cells at 2 to 10 uM after 4 hrs by TMRM staining based confocal microscopic analysis; format: functional, cell-based; conditions: dose 2-10 µM
Method in brief: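 A375 cells seeded at 4 x 10⁴ cells/mL and grown overnight at 37 °C. Treated 4 h at 37 °C. TMRM in fresh medium added for 15 min at 37 °C. Cells washed 3 times with cool PBS and imaged by laser scanning confocal microscopy.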

A-375 [21] = assay: Induction of ROS generation in human A375 cells at 1 to 5 uM after 4 hrs by DCFH-DA staining based assay; format: functional, cell-based; conditions: dose 1-5 µM
Method in brief: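 ROS assay. A375 cells loaded with diluted DCFH-DA for 45 min at 37 °C, washed three times with PBS, then treated with compound at 37 °C for 4 h. Fluorescence read on a microplate reader at Ex/Em 485/535 nm.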

A-375 [22] = assay: Antitumour activity against human A375 cells xenografted with mouse assessed as tumour growth inhibition at 5 mg/kg, im administered once per three days for 21 days; format: functional, organism-based; conditions: time 21.0 day
Method in brief: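 Xenograft model. A375 cells harvested at 80% confluence with trypsin/EDTA, resuspended in serum-free DMEM and injected subcutaneously into the right flank of mice. Once tumours were visible (about 7 days), mice were randomised to vehicle or 5 mg/kg groups, n = 4, dosed by intramuscular injection once every three days. Tumour growth and body weight followed; tumours harvested and weighed at 21 days.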

Sequence of [Pyruvate dehydrogenase (acetyl-transferring)] kinase isozyme 1, mitochondrial (Q15118 whole entry): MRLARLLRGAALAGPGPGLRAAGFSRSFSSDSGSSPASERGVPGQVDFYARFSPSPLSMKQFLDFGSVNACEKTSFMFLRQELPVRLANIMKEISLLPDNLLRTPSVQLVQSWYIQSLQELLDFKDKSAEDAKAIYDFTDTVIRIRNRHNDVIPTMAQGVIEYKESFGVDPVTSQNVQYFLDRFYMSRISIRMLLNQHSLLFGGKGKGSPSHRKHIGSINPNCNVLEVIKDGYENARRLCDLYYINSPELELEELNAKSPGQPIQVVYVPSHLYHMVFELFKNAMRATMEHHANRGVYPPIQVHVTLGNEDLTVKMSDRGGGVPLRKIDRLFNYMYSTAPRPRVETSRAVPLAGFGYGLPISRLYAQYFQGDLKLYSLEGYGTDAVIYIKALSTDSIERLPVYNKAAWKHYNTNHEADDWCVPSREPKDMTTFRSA

inhibition (Homo sapiens): 98.7% | IC50 (SH-SY5Y): 1700 nM | IC50 (A-375 [3]): 1100 nM | Kd [4]: 210 nM
SMILES: CC(C)(CO)c1ccc(Nc2ccc(C(=O)C(Cl)Cl)cc2[N+](=O)[O-])cc1
inhibition of growth at 10 µM (MCF7): 95.3% | inhibition of growth at 10 µM (A549 [1]): 98.6% | inhibition of growth at 1 µM (A549 [2]): 29.4% | viability at 1 µM (A-375 [5]): 81.9% | Activity (A-375 [6]): 4.06% | viability at 2.5 µM (A-375 [7]): 68.9% | Activity (A-375 [8]): 5.6% | Activity (A-375 [9]): 6.52% | Activity (A-375 [10]): 8.7% | Activity (A-375 [11]): 1.65% | Activity (A-375 [12]): 19.11% | Activity (A-375 [13]): 3.56% | Activity (A-375 [14]): 9.64% | Activity (A-375 [15]): 60.75% | Activity (A-375 [16]): 30.75% | Activity (A-375 [17]): 27.43% | Activity (A-375 [18]): Dose-dependent effect | inhibition (A-375 [19]): Active | Activity (A-375 [20]): Active | Activity (A-375 [21]): Active | Activity (A-375 [22]): Active
